Laboratory results taken from paper PMC7591420 (Targeted Oncology, 2020).
Like-named read-outs stand apart in the source and are kept apart here.

Assays:
[1] = system: patients; details: cited from earlier work
[2] = system: patients with advanced solid tumors; format: in vivo, human; details: all cohorts
Outline: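 Open-label, non-randomized multicenter escalation plus expansion, 28-day cycles. PI3K inhibitor 0.2–0.8 mg/kg IV over 1 h on days 1, 8, 15 or 1, 8, 15, 22 (max 65 mg); MEK inhibitor 30–50 mg BID orally, continuous from day 4 or 4 days on/3 off from day 6. DLTs assessed in cycle 1; adverse events graded by NCI CTCAE v4.0.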

[3] = copanlisib 0.4 mg/kg as monotherapy; cited from earlier work
[4] = Plasma pharmacokinetics of copanlisib; format: in vivo, human; details: for Cmax / AUC(0-t): human, plasma, intravenous, cycle 1 day 1, copanlisib alone, geometric mean (% CV); for AUC(0-t): AUC(0–25)
[5] = system: patients with solid tumors; details: intravenous monotherapy; cited from earlier work
[6] = system: patients with advanced cancer; details: cited from earlier work
[7] = Plasma pharmacokinetics of refametinib; format: in vivo, human; details: for AUC(0-t) / Cmax: human, plasma, oral, cycle 1 day 14, refametinib alone, geometric mean (% CV); for AUC(0-t): AUC(0–8)
[8] = 0.4 mg/kg, cohort 2C: copanlisib 0.4 mg/kg weekly, refametinib 30 mg BID
[9] = 0.4 mg/kg, expansion cohort: copanlisib 0.4 mg/kg weekly, refametinib 30 mg BID
[10] = 30 mg, cohort 2C: copanlisib 0.4 mg/kg weekly, refametinib 30 mg BID
[11] = 30 mg, expansion cohort: copanlisib 0.4 mg/kg weekly, refametinib 30 mg BID

In the case of `O=C(NOCCO)c1cc(CN2OCCCC2=O)c(F)c(F)c1Nc1ccc(I)cc1F` [RO4987655], the “incidence of ophthalmologic toxicities” value [1] is given as 27%.

In the case of `COc1c(OCCCN2CCOCC2)ccc2c1N=C(NC(=O)c1cnc(N)nc1)N1CCN=C21` [copanlisib], the “Patients with dose modifications attributed to copanlisib-related TEAEs” value ([2]; N = 64) is given as 39.1%, the “Patients with TEAEs considered related to copanlisib” value ([2]; N = 64, given with refametinib) is given as 93.8% and the “activity of 0.4 mg/kg versus 0.8 mg/kg” value [3] is given as “less active than 0.8 mg/kg”. It also gave a Cmax ([4]; 0.2 mg/kg, cohort 1: copanlisib 0.2 mg/kg 3 weeks on/1 week off, refametinib 30 mg BID) of 126 ng/mL, an AUC(0-t) [4, 8] of 725 ng·h/mL and an AUC(0-t) [4, 9] of 890 ng·h/mL. It also gave a Cmax [4, 8] of 241 ng/mL, a Cmax [4, 9] of 312 ng/mL and a Cmax ([4]; cohort 2) of 189 ng/mL. The “median time of Cmax, range over cohorts” value ([4]; single infusion 0.2–0.8 mg/kg, cycle 1, day 1) was 0.50 to 1.03 h, the “copanlisib Cmax and AUC(0–25), day 1 (alone) versus day 15 (with refametinib)” value ([4]; within each cohort) was “comparable between day 1 and day 15” and the “maximum tolerated dose (MTD), single agent” value [5] was 0.8 mg/kg.

In the case of `COc1cc(F)c(F)c(Nc2ccc(I)cc2F)c1NS(=O)(=O)C1(C[C@H](O)CO)CC1` [refametinib], the “Patients with dose modifications attributed to refametinib-related TEAEs” value ([2]; N = 64) is given as 53.1%, the “Patients with TEAEs considered related to refametinib” value ([2]; N = 64, given with copanlisib) is given as 95.3% and the “MTD, single agent” value ([6]; oral, twice daily (BID), monotherapy) is given as 50 mg. The partial response rate ([6]; refametinib monotherapy) was 2%, the stable disease ([6]; refametinib monotherapy) was 16% and the AUC(0-t) ([7]; 30 mg, cohort 1: copanlisib 0.2 mg/kg 3 weeks on/1 week off, refametinib 30 mg BID) was 2510 ng·h/mL. It also gave an AUC(0-t) ([7]; 30 mg, cohort 2B: copanlisib 0.6 mg/kg 3 weeks on/1 week off, refametinib 30 mg BID) of 3750 ng·h/mL, an AUC(0-t) [7, 10] of 4770 ng·h/mL and an AUC(0-t) ([7]; 30 mg, cohort 3A: copanlisib 0.8 mg/kg 3 weeks on/1 week off, refametinib 30 mg BID) of 4530 ng·h/mL. For the same compound, the AUC(0-t) [7, 11] was 5310 ng·h/mL, the Cmax [7, 10] was 873 ng/mL and the Cmax [7, 11] was 845 ng/mL. For the same compound, the AUC(0-t) ([7]; cohort 2) was 5110 ng·h/mL, the Cmax ([7]; cohort 2) was 943 ng/mL and the “median time of Cmax, range over cohorts” value ([7]; multiple doses of refametinib 30 mg or 50 mg BID) was 1.50 to 4.00 h.

In the case of `CC(=O)Nc1cccc(-n2c(=O)n(C3CC3)c(=O)c3c(Nc4ccc(I)cc4F)n(C)c(=O)c(C)c32)c1` [trametinib], the “incidence of ophthalmologic toxicities” value ([1]; all-cause) is listed as 19%.
